Measured values: ChEMBL document CHEMBL3352265, “Potentially bioactive organotin(IV) compounds: synthesis, characterization, in vitro bioactivities and interaction with SS-DNA” (Eur J Med Chem, 2014)
Calls of active or inactive are those of the source. The rule behind the calls is not given here.

Columns and labels:
Aspergillus niger [1] = test: Antifungal activity against Aspergillus niger FCBP 0198 at 40 mg/mL after 7 days by disc diffusion method; assay type: functional
Method in brief: (§1)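 Disc diffusion on SDA. Fungi cultured at 28 °C for 24 h. 4 mm discs received compound at 40 mg/mL stock in DMSO. DMSO served as negative control, terbinafine as positive control. Plates incubated at 28 °C for 7 days. Growth diameter (mm) measured and inhibition calculated against the negative control. MIC taken as the lowest concentration with no growth.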

Aspergillus fumigatus [2] = test: Antifungal activity against Aspergillus fumigatus FCBP 66 at 40 mg/mL after 7 days by disc diffusion method; assay type: functional; method in brief: as §1
Aspergillus flavus [3] = test: Antifungal activity against Aspergillus flavus FCBP 0064 at 40 mg/mL after 7 days by disc diffusion method; assay type: functional; method in brief: as §1
Mucor [4] = test: Antifungal activity against Mucor FCBP 0400 at 40 mg/mL after 7 days by disc diffusion method; assay type: functional; method in brief: as §1
Escherichia coli [5] = test: Antibacterial activity against Escherichia coli ATCC 15224 at 40 mg/mL after 24 hrs by disc diffusion method; assay type: functional
Method in brief: (§2)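 Disc diffusion. Strains grown in nutrient broth at 37 °C for 24 h. 1% culture (about 10^6 CFU/mL) mixed into nutrient agar at 45 °C and poured. 4 mm paper discs received compound at 40 mg/mL stock in DMSO; final concentrations tested were […]. DMSO served as negative control, roxithromycin and cefixime as positive controls. Triplicate plates incubated at 37 °C for 24 h. Complete-inhibition zone diameter (mm) recorded as the mean of 3.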

Staphylococcus aureus [6] = test: Antibacterial activity against Staphylococcus aureus ATCC 6538 at 40 mg/mL after 24 hrs by disc diffusion method; assay type: functional; method in brief: as §2
Klebsiella aerogenes [7] = test: Antibacterial activity against Enterobacter aerogenes ATCC 13048 at 40 mg/mL after 24 hrs by disc diffusion method; assay type: functional; method in brief: as §2
Salmonella typhimurium [8] = test: Antibacterial activity against Salmonella typhimurium ATCC 14028 at 40 mg/mL after 24 hrs by disc diffusion method; assay type: functional; details: for inhibition zone (IZ): Salmonella enterica subsp. enterica serovar Typhimurium; method in brief: as §2
[9] = tested on: Bordetella bronchiseptica; test: Antibacterial activity against Bordetella bronchiseptica ATCC 4617 at 40 mg/mL after 24 hrs by disc diffusion method; assay type: functional; method in brief: as §2
Bacillus spizizenii [10] = test: Antibacterial activity against Bacillus subtilis ATCC 6633 at 40 mg/mL after 24 hrs by disc diffusion method; assay type: functional; method in brief: as §2
Escherichia coli [11] = test: Antibacterial activity against Escherichia coli ATCC 15224 after 18 hrs by microdilution method; assay type: functional
Method in brief: (§3)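 Broth microdilution. Twofold dilutions in culture broth at […]. Each well inoculated with bacterial suspension (10^8 CFU/mL, about 10^5 CFU/well). Sterility control and growth control (broth plus DMSO) included. Incubated at 36 °C for 18 h, in triplicate. MIC taken as the lowest concentration inhibiting growth, given in micrograms per mL.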

Staphylococcus aureus [12] = test: Antibacterial activity against Staphylococcus aureus ATCC 6538 after 18 hrs by microdilution method; assay type: functional; method in brief: as §3
Klebsiella aerogenes [13] = test: Antibacterial activity against Enterobacter aerogenes ATCC 13048 after 18 hrs by microdilution method; assay type: functional, organism-based; method in brief: as §3
[14] = tested on: Bordetella bronchiseptica; test: Antibacterial activity against Bordetella bronchiseptica ATCC 4617 after 18 hrs by microdilution method; assay type: functional; method in brief: as §3
Bacillus spizizenii [15] = test: Antibacterial activity against Bacillus subtilis ATCC 6633 after 18 hrs by microdilution method; assay type: functional; method in brief: as §3
Aspergillus niger [16] = test: Antifungal activity against Aspergillus niger FCBP 0198 after 7 days by disc diffusion method; assay type: functional, organism-based; method in brief: as §1
Artemia salina = test: Cytotoxicity in brine shrimp assessed as mortality after 24 hrs; assay type: functional
[17] = tested on: Agrobacterium tumefaciens; test: Antitumor activity against Agrobacterium tumefaciens -induced tumor at 1000 ug/ml after 21 days by potato disc bioassay technique; assay type: functional
Method in brief: (§4)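 Potato disc assay with 48 h culture of A. tumefaciens At-10. Inoculum contained compound at […]. Red-skinned potatoes sterilized in 0.1% HgCl2; 8 mm × 4 mm discs placed ten per 1.5% agar plate, […] each. Incubated at 28 °C in the dark for 21 days, in triplicate. Discs stained with Lugol's and tumors counted. Percent inhibition calculated against the negative control.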

[18] = tested on: Agrobacterium tumefaciens; test: Antitumor activity against Agrobacterium tumefaciens -induced tumor at 100 ug/ml after 21 days by potato disc bioassay technique; assay type: functional; method in brief: as §4
[19] = tested on: Agrobacterium tumefaciens; test: Antitumor activity against Agrobacterium tumefaciens -induced tumor at 10 ug/ml after 21 days by potato disc bioassay technique; assay type: functional; method in brief: as §4
Escherichia coli [20] = test: Induction of Escherichia coli pBR322 DNA damage assessed as open circular form at 1000 ug/ml after 60 mins by gel electrophoresis
Escherichia coli [21] = test: Induction of Escherichia coli pBR322 DNA damage assessed as open circular form at 100 ug/ml after 60 mins by gel electrophoresis
Escherichia coli [22] = test: Induction of Escherichia coli pBR322 DNA damage assessed as open circular form at 10 ug/ml after 60 mins by gel electrophoresis
Escherichia coli [23] = test: Induction of Escherichia coli pBR322 DNA damage assessed as open circular form at 1 ug/ml after 60 mins by gel electrophoresis
Aspergillus fumigatus [24] = test: Antifungal activity against Aspergillus fumigatus FCBP 66 after 7 days by disc diffusion method; assay type: functional, organism-based; method in brief: as §1
Aspergillus flavus [25] = test: Antifungal activity against Aspergillus flavus FCBP 0064 after 7 days by disc diffusion method; assay type: functional, organism-based; method in brief: as §1
Mucor [26] = test: Antifungal activity against Mucor FCBP 0400 at 40 mg/mL by disc diffusion method; assay type: functional, organism-based; method in brief: as §1
Salmonella typhimurium [27] = test: Antibacterial activity against Salmonella typhimurium ATCC 14028 after 18 hrs by microdilution method; assay type: functional; details: Salmonella enterica subsp. enterica serovar Typhimurium; method in brief: as §3

Compound: CN(C/C=C/C#CC(C)(C)C)Cc1cccc2ccccc12 [TERBINAFINE]
- zone of inhibition at 40000 µg/mL (Aspergillus niger [1]; FCBP 0198, 168 h, read-out: DIZ): 35 mm
- zone of inhibition at 40000 µg/mL (Aspergillus fumigatus [2]; FCBP 66, 168 h, read-out: DIZ): 35 mm
- zone of inhibition at 40000 µg/mL (Aspergillus flavus [3]; FCBP 0064, 168 h, read-out: DIZ): 35 mm
- zone of inhibition at 40000 µg/mL (Mucor [4]; FCBP 0400, 168 h, read-out: DIZ): 32 mm

Compound: Dibenzylstannanediyl bis[4-(2-methoxyphenylamino)-4-oxobutanoate]
- inhibition zone (IZ) (Escherichia coli [5]): 16 mm
- inhibition zone (IZ) (Staphylococcus aureus [6]): 20 mm
- inhibition zone (IZ) (Klebsiella aerogenes [7]): 14 mm
- inhibition zone (IZ) (Salmonella typhimurium [8]): 0 mm
- inhibition zone (IZ) [9]: 19 mm
- inhibition zone (IZ) (Bacillus spizizenii [10]): 11 mm
- MIC (Escherichia coli [11]): 50 µg/mL
- MIC (Staphylococcus aureus [12]): 100 µg/mL
- MIC (Klebsiella aerogenes [13]): 150 µg/mL
- MIC [14]: 50 µg/mL
- MIC (Bacillus spizizenii [15]): 200 µg/mL
- inhibition zone (IZ) (Aspergillus niger [1]): 11 mm
- inhibition zone (IZ) (Aspergillus fumigatus [2]): 0 mm
- inhibition zone (IZ) (Aspergillus flavus [3]): 0 mm
- inhibition zone (IZ) (Mucor [4]): 0 mm
- MIC (Aspergillus niger [16]): 200 µg/mL
- LD50 (Artemia salina): 1.1 µg/mL
- Activity [17]: 87.1%
- Activity [18]: 52%
- Activity [19]: 19.3%
- Activity (Escherichia coli [20]): Active
- Activity (Escherichia coli [21]): Active
- Activity (Escherichia coli [22]): Active
- Activity (Escherichia coli [23]): Active

Compound: Diphenylstannanediyl bis(4-(2-methoxyphenylamino)-4-oxobutanoate
- inhibition zone (IZ) (Escherichia coli [5]): 14 mm
- inhibition zone (IZ) (Staphylococcus aureus [6]): 16 mm
- inhibition zone (IZ) (Klebsiella aerogenes [7]): 15 mm
- inhibition zone (IZ) (Salmonella typhimurium [8]): 0 mm
- inhibition zone (IZ) [9]: 11 mm
- inhibition zone (IZ) (Bacillus spizizenii [10]): 17 mm
- MIC (Escherichia coli [11]): 25 µg/mL
- MIC (Staphylococcus aureus [12]): 100 µg/mL
- MIC (Klebsiella aerogenes [13]): 150 µg/mL
- MIC [14]: 200 µg/mL
- MIC (Bacillus spizizenii [15]): 100 µg/mL
- inhibition zone (IZ) (Aspergillus niger [1]): 30 mm
- inhibition zone (IZ) (Aspergillus fumigatus [2]): 32 mm
- inhibition zone (IZ) (Aspergillus flavus [3]): 26 mm
- inhibition zone (IZ) (Mucor [4]): 22 mm
- MIC (Aspergillus niger [16]): 1.56 µg/mL
- MIC (Aspergillus fumigatus [24]): 6.25 µg/mL
- MIC (Aspergillus flavus [25]): 6.25 µg/mL
- MIC (Mucor [26]): 6.25 µg/mL
- LD50 (Artemia salina): 0.403 µg/mL
- Activity [17]: 85.3%
- Activity [18]: 62.2%
- Activity [19]: 43.9%
- Activity (Escherichia coli [20]): Active
- Activity (Escherichia coli [21]): Active
- Activity (Escherichia coli [22]): Active
- Activity (Escherichia coli [23]): Active

Compound: Dibutylstannanediyl bis(4-(2-methoxyphenylamino)-4-oxobutanoate)
- inhibition zone (IZ) (Escherichia coli [5]): 17 mm
- inhibition zone (IZ) (Staphylococcus aureus [6]): 14 mm
- inhibition zone (IZ) (Klebsiella aerogenes [7]): 27 mm
- inhibition zone (IZ) (Salmonella typhimurium [8]): 17 mm
- inhibition zone (IZ) [9]: 20 mm
- inhibition zone (IZ) (Bacillus spizizenii [10]): 22 mm
- MIC (Escherichia coli [11]): 50 µg/mL
- MIC (Staphylococcus aureus [12]): 100 µg/mL
- MIC (Klebsiella aerogenes [13]): 25 µg/mL
- MIC (Salmonella typhimurium [27]): 50 µg/mL
- MIC [14]: 50 µg/mL
- MIC (Bacillus spizizenii [15]): 50 µg/mL
- inhibition zone (IZ) (Aspergillus niger [1]): 14 mm
- inhibition zone (IZ) (Aspergillus fumigatus [2]): 12 mm
- inhibition zone (IZ) (Aspergillus flavus [3]): 0 mm
- inhibition zone (IZ) (Mucor [4]): 0 mm
- MIC (Aspergillus niger [16]): 150 µg/mL
- MIC (Aspergillus fumigatus [24]): 200 µg/mL
- LD50 (Artemia salina): 0.611 µg/mL
- Activity [17]: 88.3%
- Activity [18]: 65.5%
- Activity [19]: 50.2%
- Activity (Escherichia coli [20]): inactive
- Activity (Escherichia coli [21]): inactive
- Activity (Escherichia coli [22]): inactive
- Activity (Escherichia coli [23]): inactive

Compound: CC[C@H]1OC(=O)[C@H](C)[C@@H](O[C@H]2C[C@@](C)(OC)[C@@H](O)[C@H](C)O2)[C@H](C)[C@@H](O[C@@H]2O[C@H](C)C[C@H](N(C)C)[C@H]2O)[C@](C)(O)C[C@@H](C)/C(=N\OCOCCOC)[C@H](C)[C@@H](O)[C@]1(C)O [ROXITHROMYCIN]
- zone of inhibition at 40000 µg/mL (Escherichia coli [5]; ATCC 15224, 24 h, read-out: DIZ): 14 mm
- zone of inhibition at 40000 µg/mL (Staphylococcus aureus [6]; ATCC 6538, 24 h, read-out: DIZ): 14 mm
- zone of inhibition at 40000 µg/mL (Klebsiella aerogenes [7]; ATCC 13048, 24 h, read-out: DIZ): 12 mm
- zone of inhibition at 40000 µg/mL (Salmonella typhimurium [8]; Salmonella enterica, ATCC 14028, 24 h, read-out: DIZ): 16 mm
- zone of inhibition at 40000 µg/mL ([9]; ATCC 4617, 24 h, read-out: DIZ): 19 mm
- zone of inhibition at 40000 µg/mL (Bacillus spizizenii [10]; ATCC 6633, 24 h, read-out: DIZ): 10 mm

Compound: Dioctylstannanediyl bis(4-(2-methoxyphenylamino)-4-oxobutanoate)
- inhibition zone (IZ) (Escherichia coli [5]): 10 mm
- inhibition zone (IZ) (Staphylococcus aureus [6]): 0 mm
- inhibition zone (IZ) (Klebsiella aerogenes [7]): 0 mm
- inhibition zone (IZ) (Salmonella typhimurium [8]): 12 mm
- inhibition zone (IZ) [9]: 11 mm
- inhibition zone (IZ) (Bacillus spizizenii [10]): 9 mm
- MIC (Escherichia coli [11]): 200 µg/mL
- MIC (Salmonella typhimurium [27]): 150 µg/mL
- MIC (Bacillus spizizenii [15]): 200 µg/mL
- inhibition zone (IZ) (Aspergillus niger [1]): 0 mm
- inhibition zone (IZ) (Aspergillus fumigatus [2]): 0 mm
- inhibition zone (IZ) (Aspergillus flavus [3]): 0 mm
- inhibition zone (IZ) (Mucor [4]): 0 mm
- LD50 (Artemia salina): 0.499 µg/mL
- Activity [17]: 65.5%
- Activity [18]: 44.9%
- Activity [19]: 31.2%
